STAT3 act – activators of IL-6 induced STAT3 signaling | U3A cells, IL-6 STAT3-luciferase reporter, luminescence; 100% = signal with IL-6 EC80 alone | activation (% of control), % at 5.6 µM | 0.91% of 190,000 active | AID 871;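 active = activation above the screen-wide mean of compound activation plus 3 SD, cut at about 130% in these data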;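 also: 0% = background luminescence of wells with medium and substrate only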
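Material: human STAT1-deficient U3A cells with stable STAT3-luciferase reporter / Probe or stimulus: IL-6 stimulus at 33 ng/mL final / Schedule: 1 h compound pre-exposure, 6 h IL-6 stimulation, 37 °C / Technique: luminescence / Read-out basis: percent of IL-6-only median luminescence / Control set: IL-6-only high control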
STAT3 inh-1 – inhibitors of IL-6 induced STAT3 signaling | inhibition, % at 5.5 µM | U3A cells, IL-6 STAT3-luciferase reporter, luminescence; host cell line lacks STAT1 | 0.89% of 190,000 active;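 active = inhibition above the mean inhibition across all screened compounds plus 3 SD, cut at about 44% in these data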;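 also: 0% = DMSO only wells and 100% = 100 µM nifuroxazide control wells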
STAT1 inh – reduces IFN-gamma driven STAT1 reporter signal; NIH 3T3 STAT1-luciferase reporter, luminescence; 0.35% of 200,000 active; inhibition, % at 5.5 µM;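 active = inhibition above a set limit, the mean inhibition across all tested compounds plus 3 SD, cut at about 34% in these data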;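 also: 0% = IFN-gamma with DMSO and 100% = IFN-gamma with 300 µM nifuroxazide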
NF-kB expr up – raises NF-kB expression in human neuronal cells; NF-kB reporter expression; hits give high values; fold change at 12.5 µM; 1.6% of 190,000 active; in the data active = fold change above about 3.3
APP 5'UTR act – APP 5'UTR luciferase reporter activation; SH-SY5Y APP 5'UTR luciferase reporter, luminescence; zero percent = DMSO vehicle wells; activation, % at 2 µM; 1% of 190,000 active; AID 1276;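 active = activation above a set limit, based on mean plus 3 SD of controls, cut at about 140% in these data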
STAT1 act – STAT1 signaling activation | 2.6% of 200,000 active | activation (% of control), % at 5.5 µM | NIH 3T3 STAT1-luciferase reporter, IFN-gamma, luminescence; 100% = IFN-gamma alone, no compound;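 active = activation above the screen-wide mean activation plus 3 SD, cut at about 130% in these data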;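 also: raw ratio to IFN-gamma control signal so 100% means no change and 0% no light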
STAT3 inh-2 – STAT3 inhibition, confirmation assay. shares compounds with STAT3 inh-1. U3A cells, IL-6 STAT3 luciferase reporter, luminescence; cell line lacks STAT1. inhibition, % at 5.7 µM. 45% of 1,200 active;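 active = inhibition above the hit cutoff computed for the primary STAT3 screen, cut at about 44% in these data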;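 also: 0% = IL-6 plus DMSO and 100% = IL-6 plus nifuroxazide control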
NFkB inh 2 – NF-kappaB inhibition in STAT3 inhibitor counter-screen; shares compounds with STAT3 inh-1; HEK293T NF-kB luciferase reporter, TNF-alpha induced; inhibition, % at 5.7 µM; 36% of 1,200 active;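 active = inhibition above the mean of solvent-only control wells plus 3 SD, cutoff set per campaign, cut at about 13% in these data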;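 also: 0% = TNF-alpha with DMSO and 100% = TNF-alpha with MG high control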
STAT1 inh 2 – STAT1 inhibition in STAT3 inhibitor counter-screen. shares compounds with STAT3 inh-1. NIH 3T3 STAT1-luciferase reporter, IFN-gamma induced, luminescence. inhibition, % at 5.7 µM. 27% of 1,200 active. AID 1317;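 active = inhibition above the mean plus 3 SD of solvent-only control wells, limit set per screening run, cut at about 16% in these data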;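 also: 0% = DMSO with IFN-gamma and 100% = nifuroxazide control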
The depositor's hits bear a star; x = no result given. The list is not random: actives were taken first. Their share in the collection is about 4.9%.

SMILES	STAT3 act	STAT3 inh-1	STAT1 inh	NF-kB expr up	APP 5'UTR act	STAT1 act	STAT3 inh-2	NFkB inh 2	STAT1 inh 2
O=C(Nc1ccc(F)cc1)c1ccccc1F	87	15	-11	1.7	52	110	x	x	x
CSc1ccc(NC(=O)N2CC=C(n3c(=O)[nH]c4ccccc43)CC2)cc1	102	2	1	0.63	7	99	x	x	x
CC(=O)Nc1ccc(-c2cc(-c3ccccc3)nc(-c3ccccc3)n2)cc1	103	-5	8	1.7	-9	93	x	x	x
Cc1sc2ncnc(NC3CCN(Cc4ccccc4)CC3)c2c1C	64	45*	33	0.98	-5	69	62*	16*	25*
Cc1oc(-c2ccc3c(c2)OCCO3)cc1C(=O)O	50	64*	9	2.5	25	93	93*	56*	74*
Cc1ccc2c(N)c(C#N)sc2n1	95	6	-4	1.3	32	103	x	x	x
CCN=c1scc(-c2ccc3c(c2)NC(=O)CO3)n1N=C1CCCC1	43	73*	13	0.76	-9	88	64*	14*	13
O=C(COC(=O)c1cccnc1Cl)NCc1cccs1	97	10	-4	1.1	-4	102	x	x	x
Cc1ccc(CNc2ccc(N3C(=O)CCCC3=O)cc2[N+](=O)[O-])cc1	97	4	11	1.2	13	90	x	x	x
CC(=O)c1c(C)[nH]c(C(=O)NCc2ccco2)c1C	99	2	1	1.1	4	100	x	x	x
Clc1ccc(CSc2nnc(Cn3cnc4ccccc43)o2)cc1	48	63*	12	0.82	5	102	45*	12	8
CC1(C)CC2CC(C)(CN2S(=O)(=O)c2ccc(C(=O)Nc3ccc(Cl)c(S(=O)(=O)N4CCOCC4)c3)cc2)C1 (stereo not drawn)	70	45*	8	0.89	-1	93	50*	22*	7
Cc1cc(Cl)c(S(=O)(=O)N2CCCCCC2)cc1OCC(=O)NC1CCCCC1	32	82*	10	0.55	-9	90	83*	31*	16*
Cc1cc(C(=O)CSc2nc3ccc(Cl)cc3[nH]2)c(C)n1C	83	27	10	0.73	11	90	x	x	x
CCOc1ccc2nc3sc(C(=O)N4CCOCC4)c(N)c3cc2c1	53	56*	17	3	220*	85	2	-6	-8
CCCCCOC(=O)NC1CCS(=O)(=O)C1 (stereo not drawn)	111	-11	-9	1.2	5	107	x	x	x
Cc1cccc2cc(-c3ccccc3)c(-c3ccccc3)c[n+]12	64	46*	26	0.61	0	77	19	-10	1
Cc1sc2nc(CSc3cccc(C(F)(F)F)c3)[nH]c(=O)c2c1C	92	5	-8	1.6	-10	107	x	x	x
FC(F)(F)c1cnc(NNC(=S)Nc2ccc(Cl)cc2)c(Cl)c1	88	17	6	0.32	2	95	x	x	x
CC(C)[C@H](NC(=O)c1ccccc1)C(=O)OCC(=O)N1CCCc2ccccc21	104	-8	-1	0.89	-27	101	x	x	x
COc1ccc2c(C)cc(N3CCOCC3)nc2c1	92	13	-16	1.7	18	115	x	x	x
O=C(/C=C/Nc1ccc(F)cc1Br)c1ccccc1	27	86*	18	1.6	149*	84	76*	62*	33*
CNc1nc(-c2ccc3c(c2)CCN3C(=O)c2ccc(F)cc2)cs1	82	24	-32	2	47	128	x	x	x
CC(C)(C)C(=O)/C(=C\c1ccc([N+](=O)[O-])cc1)n1cncn1	87	19	23	0.19	-93	79	x	x	x
COc1cccc(CNC(=O)CCC2CCCN(C(=O)c3ccc(OC)o3)C2)c1 (stereo not drawn)	105	-3	-4	1.6	-2	102	x	x	x
SMILES	STAT3 act	STAT3 inh-1	STAT1 inh	NF-kB expr up	APP 5'UTR act	STAT1 act	STAT3 inh-2	NFkB inh 2	STAT1 inh 2
O=C(NCc1cccnc1)c1ccc(-c2cc3ccccc3oc2=O)cc1	66	46*	4	1.8	71	94	21	-7	-18
Cn1c(N=NC(=O)c2ccccc2)c(O)c2ccccc21	61	46*	-48	2.8	135	143*	13	-16	-112
Nc1c(C(=O)NC2CCCCC2)nsc1C(=O)OCC(=O)NC1CCCCC1	58	51*	5	0.92	-9	96	54*	12	0
COC(=O)c1cc(NS(=O)(=O)c2ccc(N3CCC(C)CC3)c([N+](=O)[O-])c2)cc(C(=O)OC)c1	108	-11	-1	0.98	-11	101	x	x	x
CNS(=O)(=O)c1cccc(C(=O)OCC(=O)Nc2ccc(-c3nc4ccc(C)cc4s3)cc2)c1	46	68*	28	1	167*	73	32	-13	-79
CN(C)c1ccc(/C=c2/sc3n(c2=O)NC2(c4ccccc4)N(C)C(=O)N(C)C2(c2ccccc2)N=3)cc1 (stereo not drawn)	105	-2	16	1.1	3	86	x	x	x
Cc1ccc(SCc2cc(=O)[nH]c(Nc3nc(C)c4ccc(C)cc4n3)n2)cc1	99	1	7	0.9	3	94	x	x	x
C/C(=N\NC(=O)C1=NNC(=O)C1C)c1cccs1 (stereo not drawn)	105	-2	-16	1.7	17	114	x	x	x
CC(C)c1ccc(NC(=O)C2CCCCC2C(=O)O)cc1 (stereo not drawn)	62	50*	2	1.4	-17	99	14	2	1
Cc1cc(C)n(Cc2ccc(NC(=O)c3ccc(COc4ccccc4Br)cc3)cc2)n1	59	52*	5	0.77	-12	89	52*	9	-1
CCN(CC)c1ccc(NC(=O)c2ccccc2OCC(=O)OC)cc1	96	7	7	1.4	2	92	x	x	x
COc1cccc(C(C)NC(=O)Nc2ccccc2Cl)c1 (stereo not drawn)	96	11	5	0.67	17	95	x	x	x
O=C(Nc1cccnc1)c1ccc(CN2CCc3ccccc3C2)cc1	64	47*	1	0.87	14	99	37	9	4
C/C=N/NC(=O)CCNC(=O)c1ccccc1	106	-8	1	1.1	-12	99	x	x	x
Cn1c(=O)n(C)c2cc(NS(=O)(=O)c3ccc4c(c3)CCCC4)ccc21	59	53*	18	0.88	-1	84	41	8	20*
Cc1cc(NCCCn2ccnc2)n2ncc(-c3ccccc3)c2n1	37	74*	27	0.92	102	76	21	25*	-57
Cc1cc(NCCO)c2ccccc2n1	99	2	12	1.1	10	89	x	x	x
